Measurements published in ChEMBL document CHEMBL5316280, “Development of N-(1-Adamantyl)benzamides as Novel Anti-Inflammatory Multitarget Agents Acting as Dual Modulators of the Cannabinoid CB2 Receptor and Fatty Acid Amide Hydrolase” (J Med Chem, 2023).
Active and inactive are the calls of the source. The rule behind the calls is not given here.

Tests used:
[1] = Metal chelating activity assessed as Fe2+-compound complex formation incubated for 15 mins by Ferrozine based assay
Method in brief: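 FeSO₄ (25 µM) in water incubated with or without test compound (100 µM, DMSO) for 15 min at room temperature, 300 µL final. Ferrozine then added (1 mM final), shaken 15 min at room temperature. Absorbance of the ferrozine–Fe(II) magenta complex read at 562 nm; chelation seen as reduced complex formation.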

[2] = target: T1, Fatty-acid amide hydrolase 1 (Homo sapiens, UniProt O00519); test: Inhibition of recombinant human FAAH using AMC-AA as substrate preincubated for 10 mins followed by substrate addition measured after 2 hrs by fluorometric assay
T1 sequence (O00519 whole entry): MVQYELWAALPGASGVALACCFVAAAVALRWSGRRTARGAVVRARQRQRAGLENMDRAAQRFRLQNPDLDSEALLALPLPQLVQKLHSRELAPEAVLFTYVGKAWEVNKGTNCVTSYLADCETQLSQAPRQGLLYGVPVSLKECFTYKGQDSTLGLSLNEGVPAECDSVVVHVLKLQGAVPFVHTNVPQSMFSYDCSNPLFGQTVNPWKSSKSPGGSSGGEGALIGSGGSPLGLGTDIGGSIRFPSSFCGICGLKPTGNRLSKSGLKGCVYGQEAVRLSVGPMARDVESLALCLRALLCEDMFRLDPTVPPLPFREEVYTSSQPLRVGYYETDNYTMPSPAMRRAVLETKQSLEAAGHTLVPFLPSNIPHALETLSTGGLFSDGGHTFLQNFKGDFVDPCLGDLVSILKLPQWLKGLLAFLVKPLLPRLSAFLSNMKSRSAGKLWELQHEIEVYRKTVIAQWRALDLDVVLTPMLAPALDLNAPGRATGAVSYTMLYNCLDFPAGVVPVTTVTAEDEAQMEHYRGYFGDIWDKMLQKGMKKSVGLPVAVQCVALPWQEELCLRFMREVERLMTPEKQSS
Method in brief: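 Human recombinant FAAH preincubated with inhibitor at various concentrations in Tris-HCl 125 mM, Na₂EDTA 1 mM, pH 9.0, 10 min at room temperature with shaking. AMC-AA substrate then added (1 µM final); fluorescence read every 30 s for 2 h at 37 °C (ex 340/em 450 nm). Percent inhibition from no-inhibitor controls and no-enzyme blanks; IC50 from at least three independent runs in triplicate.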

THP-1 [3] = test: Antiinflammatory activity in human THP-1 macrophages assessed as increase in IL-10 level incubated for 24 hrs by ELISA based qRT-PCR analysis; format: functional, cell-based
Method in brief: (§1)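 THP-1 cells were seeded at 1 x 10⁵ cells/ml for 48 h. For macrophages, cells were differentiated with 0.01 µM PMA for 48 h; monocytes received no PMA. Cells were then given 24 h with or without 10 µg/ml LPS, plus ligands alone or with the CB2R inverse agonist JTE907 (10 µM). Cytokines were measured in 5 µL supernatant (from 1 x 10⁴ cells) by ProQuantum immunoassay, read as pg/ml from kit titration curves; n=3.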

THP-1 [4] = test: Antiinflammatory activity in LPS-activated human THP-1 monocytes assessed as decrease in IL-6 level incubated for 24 hrs by ELISA based qRT-PCR analysis; format: functional, cell-based; method in brief: as §1
THP-1 [5] = test: Antiinflammatory activity in human THP-1 macrophages assessed as decrease in IL-6 level incubated for 24 hrs by ELISA based qRT-PCR analysis; format: functional, cell-based; method in brief: as §1
[6] = target: Cannabinoid receptor 2 (Mus musculus) (UniProt P47936); test: Agonist activity at mouse CB2 receptor transfected in CHO-K1 cells assessed as beta2-arrestin recruitment incubated for 90 mins by luminescence based assay relative to control; format: functional, cell-based; conditions: filed as agonist
Method in brief: (§2)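 PathHunter eXpress kit using mouse CB2 receptor in CHO-K1 cells. Cells were seeded 48 h before the assay in kit medium. Compounds in cell plating reagent were incubated 90 min at 37 °C, 5% CO2. Working detection solution was then added for 60 min at room temperature to read β-arrestin recruitment.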

Cannabinoid receptor 2 [7] = target: Cannabinoid receptor 2 (Mus musculus, UniProt P47936); test: Agonist activity at mouse CB2 receptor transfected in CHO-K1 cells assessed as beta2-arrestin recruitment incubated for 90 mins by luminescence based assay; format: functional, cell-based; method in brief: as §2
Cannabinoid receptor 1 = Cannabinoid receptor 1 (Homo sapiens, UniProt P21554); test: […] human CB1 receptor in CHO cells incubated for 15 mins by plate reader analysis relative to control; format: cell-based
Method in brief: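 CHO-CB1 C3 cells (human CB1) were seeded at 8000 cells/well in medium with dialyzed FBS and preincubated 15 min at 37 °C. Compounds or the CP55940 control were added for 15 min at 37 °C, then forskolin 10 µM for 5 min. cAMP was read by HTRF after 1 h at room temperature (λex 320 nm, λem 620-665 nm).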

Cannabinoid receptor 2 [8] = target: T2, Cannabinoid receptor 2 (Homo sapiens, UniProt P34972); test: Agonist activity at human CB2 receptor overexpressed in CHO-K1 cells assessed as cAMP level incubated for 30 mins by luminescence based assay; format: functional, cell-based
Method in brief: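 CHO-K1 cells overexpressing human CB2R were plated at 30 000 cells/well and held overnight at 37 °C, 5% CO2. Test samples were added as dose–response solutions with NKH-477 to stimulate adenylate cyclase, then incubated 30 min at 37 °C. cAMP was detected by luminescence after cell lysis. Values were normalized to NKH-477 alone as 100% response. Three independent experiments were run in triplicate.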

Cannabinoid receptor 2 [9] = target: T2, Cannabinoid receptor 2; test: Displacement of [3H]CP55940 from recombinant human CB2 receptor expressed in HEK293 cell membrane incubated for 90 mins by beta scintillation counter method; format: cell membranes
Method in brief: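 HEK293 membranes stably expressing human CB2 (50 µg protein/well) competed with 0.2 nM [3H]-CP55,940 (final) against test compound at 10⁻¹²–10⁻⁵ M in Tris-HCl 50 mM, EGTA 2.5 mM, MgCl₂ 5 mM, 0.1% fatty-acid-free BSA, pH 7.4; 90 min at 30 °C. Nonspecific binding defined with 10 µM GW405833.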

T2 sequence (P34972 whole entry): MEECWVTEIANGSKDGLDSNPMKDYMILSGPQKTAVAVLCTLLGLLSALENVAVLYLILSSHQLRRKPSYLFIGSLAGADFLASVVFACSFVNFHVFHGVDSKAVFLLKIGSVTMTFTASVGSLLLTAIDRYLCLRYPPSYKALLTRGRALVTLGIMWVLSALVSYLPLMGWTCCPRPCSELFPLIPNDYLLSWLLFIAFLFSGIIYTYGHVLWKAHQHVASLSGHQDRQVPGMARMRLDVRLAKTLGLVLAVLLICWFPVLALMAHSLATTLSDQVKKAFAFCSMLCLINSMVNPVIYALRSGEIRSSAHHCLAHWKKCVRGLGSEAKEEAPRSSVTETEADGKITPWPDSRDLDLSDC
Sequence of Cannabinoid receptor 2 (Mus musculus, UniProt P47936) (P47936 whole entry): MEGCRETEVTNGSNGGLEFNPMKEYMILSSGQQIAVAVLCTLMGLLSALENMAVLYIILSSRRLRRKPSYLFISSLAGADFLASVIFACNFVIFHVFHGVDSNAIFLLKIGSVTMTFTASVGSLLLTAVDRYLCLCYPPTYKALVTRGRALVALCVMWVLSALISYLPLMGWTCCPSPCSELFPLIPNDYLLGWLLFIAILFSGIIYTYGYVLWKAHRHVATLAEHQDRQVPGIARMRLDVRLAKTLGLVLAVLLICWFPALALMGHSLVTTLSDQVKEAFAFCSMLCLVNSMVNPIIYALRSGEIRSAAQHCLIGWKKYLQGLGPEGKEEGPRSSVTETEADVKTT
Sequence of Cannabinoid receptor 2 (Mus musculus) (P47936 whole entry): as above
Sequence of Cannabinoid receptor 1 (P21554 whole entry): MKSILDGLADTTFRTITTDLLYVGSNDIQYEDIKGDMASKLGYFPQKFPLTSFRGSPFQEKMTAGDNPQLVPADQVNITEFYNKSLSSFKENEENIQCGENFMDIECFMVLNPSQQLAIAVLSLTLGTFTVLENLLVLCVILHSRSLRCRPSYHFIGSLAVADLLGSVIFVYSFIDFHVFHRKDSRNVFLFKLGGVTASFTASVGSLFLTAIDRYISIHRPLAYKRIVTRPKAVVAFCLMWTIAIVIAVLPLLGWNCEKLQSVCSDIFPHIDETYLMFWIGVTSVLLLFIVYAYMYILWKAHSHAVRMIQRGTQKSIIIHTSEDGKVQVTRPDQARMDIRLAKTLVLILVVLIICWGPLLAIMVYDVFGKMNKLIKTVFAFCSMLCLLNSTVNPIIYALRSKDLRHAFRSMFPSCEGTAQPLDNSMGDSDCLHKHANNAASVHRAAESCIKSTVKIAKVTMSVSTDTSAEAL

O=C(NC12CC3CC(CC(C3)C1)C2)c1ccccc1
Activity [1]: Active
IC50 [2]: 23.4 µM

O=C(NC1CCCCC1)c1cn(CCN2CCOCC2)c2cc(Cl)ccc2c1=O
Activity (THP-1 [3]): inactive
Activity (THP-1 [4]): inactive
Activity (THP-1 [5]): inactive

CCCCCCC(C)(C)c1ccc([C@H]2C[C@@H](O)CC[C@@H]2CCCO)c(O)c1
Emax [6]: 100%
EC50 (Cannabinoid receptor 2 [7]): 0.0004 µM
Emax (Cannabinoid receptor 1): 100%

CCCC(C)(C)c1ccc2c(c1)OC(C)(C)[C@@H]1CC=C(C)C[C@@H]21
EC50 (Cannabinoid receptor 2 [8]): 0.169 µM

COc1cccc(C(=O)NC23CC4CC(CC(C4)C2)C3)c1OC
Activity [1]: Active
Ki (Cannabinoid receptor 2 [9]): 0.0876 µM
IC50 [2]: > 50 µM

COc1cc(Br)cc(C(=O)NC23CC4CC(CC(C4)C2)C3)c1OCc1ccccc1
Activity [1]: Active
Ki (Cannabinoid receptor 2 [9]): 3.2 µM
IC50 [2]: 8.8 µM

O=C(NC12CC3CC(CC(C3)C1)C2)c1ccccc1O
Activity [1]: Active
IC50 [2]: > 50 µM

COc1cccc(C(=O)NC23CC4CC(CC(C4)C2)C3)c1
Activity [1]: Active
Ki (Cannabinoid receptor 2 [9]): 0.51 µM
IC50 [2]: 32.3 µM

COc1cc(Br)cc(C(=O)NC23CC4CC(CC(C4)C2)C3)c1OC
Activity [1]: Active
Ki (Cannabinoid receptor 2 [9]): 0.139 µM
IC50 [2]: 44.6 µM

O=C(NC12CC3CC(CC(C3)C1)C2)c1cccc(OCc2ccccc2)c1
Activity [1]: Active
Ki (Cannabinoid receptor 2 [9]): 0.313 µM
IC50 [2]: 24.1 µM

COc1ccc(C(=O)NC23CC4CC(CC(C4)C2)C3)cc1
Activity [1]: Active
Ki (Cannabinoid receptor 2 [9]): 2.45 µM
IC50 [2]: > 50 µM

COc1ccccc1C(=O)NC12CC3CC(CC(C3)C1)C2
Activity [1]: Active
Ki (Cannabinoid receptor 2 [9]): 0.387 µM
IC50 [2]: 48.5 µM

COc1cccc(C(=O)NC23CC4CC(CC(C4)C2)C3)c1O
Activity [1]: Active
Ki (Cannabinoid receptor 2 [9]): 0.153 µM
IC50 [2]: > 50 µM

O=C(NC12CC3CC(CC(C3)C1)C2)c1ccc(OCc2ccccc2)cc1
Activity [1]: Active
Ki (Cannabinoid receptor 2 [9]): 3.85 µM
IC50 [2]: 19.5 µM

O=C(NC12CC3CC(CC(C3)C1)C2)c1ccc(O)cc1
Activity [1]: Active
Ki (Cannabinoid receptor 2 [9]): 1.06 µM
IC50 [2]: > 50 µM

O=C(NC12CC3CC(CC(C3)C1)C2)c1cccc(O)c1
Activity [1]: Active
IC50 [2]: 25.6 µM

COc1ccc(C(=O)NC23CC4CC(CC(C4)C2)C3)cc1OC
Activity [1]: Active
Ki (Cannabinoid receptor 2 [9]): 3 µM
IC50 [2]: > 50 µM

COc1cc(Br)cc(C(=O)NC23CC4CC(CC(C4)C2)C3)c1O
Activity [1]: Active
IC50 [2]: 38.4 µM
